Data set [1] has as its system Enterococcus faecalis. The experiment in a line: Photodynamic inactivation of Enterococcus faecalis ATCC 29212 assessed as reduction of log10 CFU at 10 uM incubated prior to irradiation with 50 j/cm'2 for 40 secs measured after 24 hrs by agar plating method (reference value: <1 no unit). Type of data set: functional. The procedure, abridged:
(§1)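 E. faecalis ATCC 29212, aerobic overnight BHI culture at 37 °C, was harvested at stationary phase and suspended in PBS at 10^7–10^8 bacteria/mL. It was mixed 1:1 with PS to 0–250 µM final, held 10 s, then illuminated (1260 ± 50 mW/cm2) or kept dark. Dilutions were plated on Mueller-Hinton agar, aerobic 37 °C 24 h, CFU counted. Medians of three independent triplicate experiments, referred to untreated controls.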

Data set [2] concerns Enterococcus faecalis. The experiment in a line: Photodynamic inactivation of Enterococcus faecalis ATCC 29212 assessed as reduction of log10 CFU at 100 uM incubated prior to irradiation with 150 j/cm'2 for 120 secs measured after 24 hrs by agar plating method (reference value: <1 no unit). Type of data set: functional. The procedure, abridged: as §1
For data set [3], the system named is Streptococcus mutans. Nature of the data set: Photodynamic inactivation of Streptococcus mutans ATCC 25175 assessed as reduction of log10 CFU at 5 uM incubated prior to irradiation with 50 j/cm'2 for 40 secs measured after 48 hrs by agar plating method (reference value: <1 no unit). The class given is functional.
Data set [4] deals with Enterococcus faecalis. The experiment in a line: Photodynamic inactivation of Enterococcus faecalis ATCC 29212 assessed as reduction of log10 CFU at 10 uM incubated prior to irradiation with 25 j/cm'2 for 20 secs measured after 24 hrs by agar plating method (reference value: <1 no unit). Type of data set: functional. The procedure, abridged:
as §1

Data set [5] relates to Enterococcus faecalis. The experiment in a line: Photodynamic inactivation of Enterococcus faecalis ATCC 29212 assessed as reduction of log10 CFU at 10 uM incubated prior to irradiation with 150 j/cm'2 for 120 secs measured after 24 hrs by agar plating method (reference value: <1 no unit). The class given is functional. The essentials: as §1
The subject of data set [6] is Enterococcus faecalis. The experiment in a line: Photodynamic inactivation of Enterococcus faecalis ATCC 29212 assessed as reduction of log10 CFU at 1 uM incubated prior to irradiation with 25 j/cm'2 for 20 secs measured after 24 hrs by agar plating method (reference value: <1 no unit). The class given is functional. The procedure, abridged:
as §1

The test system of data set [7] is Enterococcus faecalis. The experiment in a line: Photodynamic inactivation of Enterococcus faecalis ATCC 29212 assessed as reduction of log10 CFU at 1 uM incubated prior to irradiation with 50 j/cm'2 for 40 secs measured after 24 hrs by agar plating method (reference value: <1 no unit). The class given is functional. The essentials:
as §1

In data set [8] the test system is Streptococcus mutans. The experiment in a line: Photodynamic inactivation of Streptococcus mutans ATCC 25175 assessed as reduction of log10 CFU at 10 uM incubated prior to irradiation with 25 j/cm'2 for 20 secs measured after 48 hrs by agar plating method (reference value: <1 no unit). The class given is functional.
Data set [9] concerns Streptococcus mutans. Nature of the data set: Photodynamic inactivation of Streptococcus mutans ATCC 25175 assessed as reduction of log10 CFU at 100 uM incubated prior to irradiation with 25 j/cm'2 for 20 secs measured after 48 hrs by agar plating method (reference value: <1 no unit). Type of data set: functional.
Data set [10] in a line: Octanol-water partition coefficient, log P of the compound at 1 x 10^-4 mol at room temperature after 10 mins by UV/vis spectroscopic analysis. The class given is physicochemical.
Data set [11] deals with Enterococcus faecalis. The experiment in a line: Photodynamic inactivation of Enterococcus faecalis ATCC 29212 assessed as reduction of log10 CFU at 100 uM incubated prior to irradiation with 25 j/cm'2 for 20 secs measured after 24 hrs by agar plating method (reference value: <1 no unit). Type of data set: functional. The essentials: as §1
In data set [12] the test system is Enterococcus faecalis. Nature of the data set: Photodynamic inactivation of Enterococcus faecalis ATCC 29212 assessed as reduction of log10 CFU at 5 uM incubated prior to irradiation with 25 j/cm'2 for 20 secs measured after 24 hrs by agar plating method (reference value: <1 no unit). The class given is functional. The procedure, abridged: as §1
Data set [13] in a line: Photobleaching of the compound irradiated with laser energy at 405 nm for 5 mins. The class given is physicochemical. Also noted: dose or concentration left out as unconfirmed.
Data set [14] relates to Enterococcus faecalis. The experiment in a line: Photodynamic inactivation of Enterococcus faecalis ATCC 29212 assessed as reduction of log10 CFU at 5 uM incubated prior to irradiation with 50 j/cm'2 for 40 secs measured after 24 hrs by agar plating method (reference value: <1 no unit). Type of data set: functional. The procedure, abridged: as §1
The subject of data set [15] is Enterococcus faecalis. Nature of the data set: Photodynamic inactivation of Enterococcus faecalis ATCC 29212 assessed as reduction of log10 CFU at 100 uM incubated prior to irradiation with 50 j/cm'2 for 40 secs measured after 24 hrs by agar plating method (reference value: <1 no unit). Type of data set: functional. The procedure, abridged: as §1
Data set [16] is described as follows: Induction of singlet oxygen generation measured over 20 mins by luminescence assay. Type of data set: physicochemical.
Data set [17] deals with Enterococcus faecalis. Nature of the data set: Photodynamic inactivation of Enterococcus faecalis ATCC 29212 assessed as reduction of log10 CFU at 5 uM incubated prior to irradiation with 150 j/cm'2 for 120 secs measured after 24 hrs by agar plating method (reference value: <1 no unit). The class given is functional. The procedure, abridged:
as §1

The subject of data set [18] is Enterococcus faecalis. The experiment in a line: Photodynamic inactivation of Enterococcus faecalis ATCC 29212 assessed as reduction of log10 CFU at 1 uM incubated prior to irradiation with 150 j/cm'2 for 120 secs measured after 24 hrs by agar plating method (reference value: <1 no unit). Type of data set: functional. The procedure, abridged: as §1
A short description of data set [19]: Stability of the compound in D2O at 90 degC after > 10 mins by NMR analysis. Type of data set: physicochemical.
Data set [20] can be described thus: Stability of the compound in acidic medium at 60 uM at pH 2 after 5 to 30 mins by UV-vis spectra analysis. The class given is physicochemical. Particulars: buffer, pH 2, 60 µM. The essentials:
(§2)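 UV-Vis absorption spectra recorded in buffer solutions at different pH values after 5 and 30 min incubation.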

Data set [21] has as its system Streptococcus mutans. Nature of the data set: Photodynamic inactivation of Streptococcus mutans ATCC 25175 assessed as reduction of log10 CFU at 1 to 250 uM preincubated for 10 secs followed by irradiation with 50 j/cm'2 for 40 secs measured after 48 hrs by agar plating method. The class given is functional.
The nature of data set [22]: Stability of the compound in basic medium at 60 uM at pH > 9 after 5 to 30 mins by UV-vis spectra analysis. The class given is physicochemical. The procedure, abridged: as §2
In data set [23] the test system is Aggregatibacter actinomycetemcomitans. Nature of the data set: Photodynamic inactivation of Aggregatibacter actinomycetemcomitans ATCC 43718 assessed as reduction of log10 CFU at 1 to 250 uM incubated prior to irradiation with 50 j/cm'2 for 40 secs measured after 48 hrs by agar plating method. Type of data set: functional. The conditions noted are these: Y4. The essentials: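 A. actinomycetemcomitans ATCC 43718 cultured overnight in BHI broth under anaerobic conditions, 37 °C with shaking. Stationary-phase cells were spun down, taken up in PBS to 10^7–10^8/mL, and combined 1:1 with PS (final 0–250 µM) or water. After 10 s they were irradiated at 1260 ± 50 mW/cm2 or kept dark. Serial dilutions went onto BHI agar, incubated anaerobically at 37 °C for 48 h, and CFU were scored. Results are medians from 3 experiments × triplicate versus untreated controls.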

Active and inactive are the calls of the source. The calls are words filed in the database; no cut-off is given here. Some results are limits rather than exact numbers.

The values below come from ChEMBL document CHEMBL3297702, “Improving photodynamic inactivation of bacteria in dentistry: highly effective and fast killing of oral key pathogens with novel tooth-colored type-II photosensitizers” (J Med Chem, 2014).

In the case of `C[N+](C)(CCO)CC1=Cc2cccc3cccc(c23)C1=O.[Cl-]`, the log10cfu in the data set on Enterococcus faecalis [1] is below 3; in the data set on Enterococcus faecalis [2], above 6; in the data set with Streptococcus mutans [3], below 1; in the data set on Enterococcus faecalis [4], below 3; with Enterococcus faecalis [5], above 6; in the data set on Enterococcus faecalis [6] it was below 1. The log10cfu in the data set on Enterococcus faecalis [7] is reported as below 1; in the data set on Streptococcus mutans [8] it was below 1; in the data set on Streptococcus mutans [9], above 6; in the data set on Enterococcus faecalis [11], above 6; with Enterococcus faecalis [12], below 1; in the data set with Enterococcus faecalis [14] it was below 1. The log10cfu in the data set with Enterococcus faecalis [15] is above 6; with Enterococcus faecalis [17], below 3; with Enterococcus faecalis [18], below 1. The compound also had a logP at 10 min in data set [10] of -1.3. In data set [13], the Stability entry is “Unstable”. Also, the outcome in data set [16] was Active.

Consider `O=C1C(C[n+]2ccccc2)=Cc2cccc3cccc1c23.[Cl-]`, for which the log10cfu is on record as above 6 in the data set on Enterococcus faecalis [1]; above 6 in the data set on Enterococcus faecalis [2]; below 3 in the data set with Streptococcus mutans [3]; below 3 with Enterococcus faecalis [4]; above 6 in the data set on Enterococcus faecalis [5]; below 1 in the data set on Enterococcus faecalis [6]. The log10cfu with Enterococcus faecalis [7] is below 1; in the data set on Streptococcus mutans [8] it was below 3; in the data set on Streptococcus mutans [9], above 6; with Enterococcus faecalis [11], above 6; in the data set on Enterococcus faecalis [12] it was below 1; with Enterococcus faecalis [14], below 3. In addition, the log10cfu in the data set on Enterococcus faecalis [15] is listed as above 6; in the data set with Enterococcus faecalis [17], above 6; in the data set on Enterococcus faecalis [18], below 3. The Stability entry is on record as “Stable” in [19], “Stable” in [20], “Unstable” in data set [13] and “Unstable” in data set [22]. The result (with Streptococcus mutans [21]; in [23]) was Active. Besides, the logP at 10 min in data set [10] was -1.3. Further, the outcome in data set [16] was Active.

On to `C[N+](C)(C)CC1=Cc2cccc3cccc(c23)C1=O.[Cl-]`, for which the log10cfu was below 3 in the data set with Enterococcus faecalis [1]; above 6 in the data set with Enterococcus faecalis [2]; below 1 in the data set with Enterococcus faecalis [4]; above 6 in the data set with Enterococcus faecalis [5]; below 1 in the data set with Enterococcus faecalis [6]; below 1 in the data set with Enterococcus faecalis [7]. In addition, the log10cfu in the data set with Enterococcus faecalis [11] is on record as above 6; with Enterococcus faecalis [12], below 1; in the data set on Enterococcus faecalis [14], below 3; in the data set with Enterococcus faecalis [15], above 6; with Enterococcus faecalis [17] it was above 6; in the data set with Enterococcus faecalis [18] it was below 3. Moreover, the Stability entry in data set [19] is on record as “Stable”; in [20], “Stable”; in data set [13], “Unstable”; in data set [22], “Unstable”. Moreover, the outcome (with Streptococcus mutans [21]; in data set [23]) was Active. Also, the logP at 10 min in data set [10] was -1.4. Also, the outcome in [16] was Active.
